An excerpt weighted towards active compounds, which were near 5.4% of everything screened.
EphB4 ephrin blk – antagonists of human EphB4-ephrin-B2 interaction | hit rate 0.15% among 97,000 | P54760 | inhibition, % at 7 µM | EphB4 LBD / TNYL-RAW-Alexa532 peptide, fluorescence polarization | AID 720;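 active = inhibition above the screen-wide mean inhibition plus 3 SD, cut at about 15% in these data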;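 note: 0% = DMSO wells and 100% = excess unlabeled TNYL-RAW peptide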
hDAT+cocaine – changed human dopamine transporter uptake under cocaine IC80 | Q01959 | LLC-PK1 hDAT cells, [14C]-dopamine uptake with cocaine IC80; actives deviate in either direction | B-score at 10 µM | hit rate 1.3% among 110,000 | AID 449768;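 active = Z score or B-score, a plate-position-corrected score, falls beyond the plate's 99.7% confidence bounds, in either direction; inactive = both scores lie inside the 99.7% bounds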;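 note: scored against the spread of the other compound wells on the same plate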
Target sequence (Q01959 whole entry, looked up): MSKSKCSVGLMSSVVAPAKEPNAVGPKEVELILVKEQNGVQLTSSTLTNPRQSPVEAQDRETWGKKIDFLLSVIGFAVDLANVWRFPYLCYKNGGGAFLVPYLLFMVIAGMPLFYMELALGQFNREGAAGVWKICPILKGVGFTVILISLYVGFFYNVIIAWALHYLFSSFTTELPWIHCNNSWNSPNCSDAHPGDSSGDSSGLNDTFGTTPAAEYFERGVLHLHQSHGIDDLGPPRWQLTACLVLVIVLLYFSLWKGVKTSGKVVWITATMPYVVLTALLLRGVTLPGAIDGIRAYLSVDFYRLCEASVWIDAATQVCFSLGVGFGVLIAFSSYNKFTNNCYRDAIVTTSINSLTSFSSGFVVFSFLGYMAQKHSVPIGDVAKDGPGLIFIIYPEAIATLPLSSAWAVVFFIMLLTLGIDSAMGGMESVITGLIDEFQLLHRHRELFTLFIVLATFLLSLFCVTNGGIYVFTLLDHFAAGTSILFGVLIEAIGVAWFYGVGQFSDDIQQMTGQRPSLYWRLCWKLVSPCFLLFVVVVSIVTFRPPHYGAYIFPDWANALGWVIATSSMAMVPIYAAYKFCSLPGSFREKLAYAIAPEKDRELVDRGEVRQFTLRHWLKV
Rev-RRE block – disrupts HIV-1 Rev binding to RRE RNA; Rev peptide-RRE RNA binding, FRET; inhibition, % at 8 µM; hit rate 0.79% among 97,000; AID 704;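 active = inhibition above the screen-wide mean plus 3 SD, cut at about 35% in these data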;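 note: 0% = median DMSO wells and 100% = median Neomycin B control wells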
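Probe or stimulus: fluorescein-Rev peptide as binding partner; assay system: Cy5-tagged RRE RNA duplex with fluorescein-tagged Rev peptide; timing: 5 min compound–RNA preincubation, then 15 min with peptide, 25 °C; medium: HEPES pH 7.5 buffer with KCl, MgCl2, NaCl and EDTA; signal: fluorescein-to-Cy5 FRET, 480 nm excitation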
Cav32 inh – human Cav3.2 channel inhibition, primary screen; Cav3.2-expressing cells, Fluo-4 calcium fluorescence FDSS; active compounds read low; B-score at 10 µM; hit rate 4% among 100,000;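 active = single-dose well whose peak fluorescence ratio is a statistical outlier from its plate by either plate-standardised score or position-corrected B-score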
* = called active by the depositor; [ ] = dose if it differs, or a comment.

CC(C)N(C(=O)C(=O)c1cccn1-c1ccccc1C#N)C(C)C was read as EphB4 ephrin blk -3, hDAT+cocaine 0.2, Rev-RRE block 4 and Cav32 inh 0.18.
For CCCCCCNC(=O)n1cc(F)c(=O)[nH]c1=O the results were hDAT+cocaine 0.74 and Cav32 inh -0.67.
`Cc1cc(NC(=O)CCC(=O)N(c2ccc(F)cc2)C2(C(=O)NC3CCCCC3)CCCC2)no1` gave EphB4 ephrin blk -10, hDAT+cocaine 0.51, Rev-RRE block 0 and Cav32 inh -3.7*.
Screening CC(=O)Nc1nonc1NC(=O)c1ccc(C(C)(C)C)cc1 returned EphB4 ephrin blk 2, hDAT+cocaine 0.096, Rev-RRE block 4 and Cav32 inh -0.33.
COc1ccc(C2N(S(=O)(=O)c3ccccc3)CCN2S(=O)(=O)c2ccc(C)cc2)cc1 (stereo unspecified) was read as EphB4 ephrin blk 0, hDAT+cocaine 0.026, Rev-RRE block 20 and Cav32 inh -2.3.
Screening COc1ccc(/C=C2\CCc3ccccc3C2=O)cc1Cn1cccn1 returned EphB4 ephrin blk -5, hDAT+cocaine 1.2, Rev-RRE block 7 and Cav32 inh -3.7*.
COC(=O)C(NC(=O)c1ccccc1)(Nc1cc(C)cc(C)n1)C(F)(F)F (stereo unspecified) was read as EphB4 ephrin blk -7, hDAT+cocaine 0.74, Rev-RRE block 1 and Cav32 inh -4.2*.
Screening CCOC(=O)C(CC)(CC)C(=O)/C=C/c1cccc(Br)c1 returned EphB4 ephrin blk 2, hDAT+cocaine -0.21, Rev-RRE block 22 and Cav32 inh 0.67.
`Cc1cc(C)nc(SCc2nnc(SCC(=O)N3CCCc4ccccc43)n2C)n1` gave EphB4 ephrin blk 4, hDAT+cocaine -0.29, Rev-RRE block 3 and Cav32 inh 0.97.
`CCCN1CCC(=O)N([C@H](CSc2ccc(OC)cc2)Cc2ccccc2)CC1` gave hDAT+cocaine 2.5* and Cav32 inh -0.7.
Screening CC(C)(C)C(=O)/C(=C\c1ccc([N+](=O)[O-])cc1)n1cncn1 returned EphB4 ephrin blk -3, hDAT+cocaine -0.75, Rev-RRE block -1 and Cav32 inh -0.18.
For O=C(Nc1ccccc1)c1ccc(N2CCN(c3ccccn3)CC2)c(S(=O)(=O)N2CCOCC2)c1 the results were EphB4 ephrin blk 0, hDAT+cocaine -0.12, Rev-RRE block 10 and Cav32 inh -1.6.
For c1cncc(-c2nnc3sc(C4CCCCC4)nn23)c1 the results were EphB4 ephrin blk -1, hDAT+cocaine 1.5, Rev-RRE block 4 and Cav32 inh 3.2*.
Screening COc1ccc(S(=O)(=O)N(CC(=O)NCC2CCCO2)c2ccc(F)cc2)cc1OC (stereo unspecified) returned EphB4 ephrin blk -4, hDAT+cocaine -0.21, Rev-RRE block 0 and Cav32 inh 1.2.
Screening Nc1ccc2[nH]ncc2c1 returned hDAT+cocaine -0.27 and Cav32 inh 1.2.
O=C(NCc1ccco1)C1Cc2ccccc2CN1S(=O)(=O)c1ccccc1F (stereo unspecified) was read as EphB4 ephrin blk -7 and Rev-RRE block 2.
O=C(Nc1ccccc1-c1ccccc1)c1ccc(NC(=O)c2ccco2)cc1 was read as EphB4 ephrin blk 6, hDAT+cocaine -0.51, Rev-RRE block 1 and Cav32 inh -5.5*.
Screening O=C(Nc1ccccc1)c1ccccc1NS(=O)(=O)c1ccc(Cl)s1 returned EphB4 ephrin blk -3, hDAT+cocaine -0.015, Rev-RRE block 1 and Cav32 inh -8.7*.
For CCN(CCNC(=O)C1CCCN(Cc2nc(-c3ccc(OC)cc3)oc2C)C1)c1ccccc1 (stereo unspecified) the results were EphB4 ephrin blk 5, hDAT+cocaine -0.79, Rev-RRE block 2 and Cav32 inh -4.9*.
For CCOC(=O)[C@@H]1CCNC[C@@H]1c1ccccc1 the results were EphB4 ephrin blk -7, hDAT+cocaine -0.041, Rev-RRE block 141*[fluorescence artefact?] and Cav32 inh 0.79.
For CC(Nc1ccccc1)c1cc(Cl)ccc1O (stereo unspecified) the results were EphB4 ephrin blk -4, hDAT+cocaine -0.21, Rev-RRE block 1 and Cav32 inh -7.1*.
Screening CCCCC(=O)Nc1cc(C(=O)NCCc2ccccc2)ccc1Cl returned EphB4 ephrin blk -3, hDAT+cocaine 0.66, Rev-RRE block 10 and Cav32 inh 0.61.
For Cn1cccc1Cc1nnc(SCC(N)=O)n1-c1ccc(F)cc1 the results were EphB4 ephrin blk 1, hDAT+cocaine -1.3, Rev-RRE block 4 and Cav32 inh 0.66.
For COc1cc2[nH]c(=O)n(CCCCCC(=O)N3CC=C(c4ccccc4)CC3)c(=O)c2cc1OC the results were EphB4 ephrin blk 5, hDAT+cocaine 0.55, Rev-RRE block 7 and Cav32 inh -2.7.
`CCc1cccc(C)c1NC(=O)C(c1ccccc1)N1CCC1=O` (stereo unspecified) gave EphB4 ephrin blk 5, hDAT+cocaine 0.45, Rev-RRE block 6 and Cav32 inh 0.24.
For Cc1csc(SCC(=O)Nc2ccc(Cl)cn2)n1 the results were hDAT+cocaine -0.38 and Cav32 inh -5.1*.
Screening Cc1cc(NC(=O)CCC(=O)N(CCc2ccccc2)C(C(=O)NC2CCCC2)c2ccco2)no1 (stereo unspecified) returned EphB4 ephrin blk 5, hDAT+cocaine 0.55, Rev-RRE block 6 and Cav32 inh -3.7*.
`O=C(CSc1cccc(C(F)(F)F)c1)NC(=O)NCc1ccco1` gave hDAT+cocaine -0.47 and Cav32 inh -5.3*.
For COc1ccc2[nH]c(-c3ccc(C)cc3)cc(=O)c2c1 the results were hDAT+cocaine 0.67 and Cav32 inh 0.049.
Cc1ccc(C(=O)NC(N2CCCC2)C(Cl)(Cl)Cl)cc1 (stereo unspecified) was read as EphB4 ephrin blk 5, hDAT+cocaine -0.26, Rev-RRE block 6 and Cav32 inh 0.09.
CC(C)(CC(=O)N1CCN(c2ccc(Cl)cc2)CC1)CC1=NS(=O)(=O)c2ccccc2N1 was read as EphB4 ephrin blk -1 and Rev-RRE block -4.
CC(C)(C)n1nnnc1CN1C2CCC1CC(NC(=O)Nc1ccccc1)C2 (stereo unspecified) was read as EphB4 ephrin blk -1, hDAT+cocaine 0.52, Rev-RRE block 2 and Cav32 inh 1.2.
For C[N+]1(CC(=O)Nc2ccc(F)cc2)CCN(C(=O)c2ccco2)CC1 the results were EphB4 ephrin blk -4, hDAT+cocaine -0.79, Rev-RRE block -1 and Cav32 inh 0.003.
Screening COc1ccc(C2C(C(C)=O)=C(C)N=c3s/c(=C/c4ccc5c(c4)OCO5)c(=O)n32)cc1 (stereo unspecified) returned EphB4 ephrin blk -1, hDAT+cocaine -0.83 and Rev-RRE block 44*.
Nc1nc(SCc2ccccc2Cl)ns1 was read as EphB4 ephrin blk 9, hDAT+cocaine -0.46, Rev-RRE block 2 and Cav32 inh -1.3.

Bioassay records deposited in PubChem by several laboratories.
